Results on two compounds are retold here after ChEMBL document CHEMBL1687709 (Antimicrob Agents Chemother, 2008).

Holding throughout (format): ADME, organism-based
The nature of data set [1]: AUC in HIV-infected patient at 480 mg/m2, po administered every 12 hrs for 6 weeks co-administered with 120 mg/m2 of ritonavir and saquinavir. As to conditions: human, plasma. Summed up:
(§1)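 Step 2 SQV 750 mg/m2 q12h was added by week 4 when LPV IQ was <15. A second 12-h intensive PK study ran after 2 weeks of SQV plus LPV/r (week 6), with plasma predose and at 1, 2, 3, 6 and 12 h. HPLC-UV at 212 nm (LPV 0.100–40, SQV 0.050–20 μg/ml). Noncompartmental AUC, Cmax, Tmax and C12h.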

The nature of data set [2]: Cmax in HIV-infected patient at 480 mg/m2, po administered every 12 hrs for 6 weeks co-administered with 120 mg/m2 of ritonavir and saquinavir. On the set-up: route oral. As to conditions: human, in vivo. The method, boiled down: as §1
Data set [3] is described as follows: Plasma concentration in HIV-infected patient at 480 mg/m2, po administered every 12 hrs for 6 weeks co-administered with 120 mg/m2 of ritonavir and saquinavir measured 12 hrs after last dose. As to conditions: human. Summed up: as §1
Data set [4] is described as follows: Tmax in HIV-infected patient at 480 mg/m2, po administered every 12 hrs for 6 weeks co-administered with 120 mg/m2 of ritonavir and saquinavir. Conditions: human, in vivo. The method, boiled down:
as §1

Data set [5] can be described thus: AUC in HIV-infected patient at 400 mg/m2, po administered every 12 hrs for 2 weeks co-administered with 120 mg/m2 of ritonavir. As to conditions: human, plasma, in the assay text read “100 mg/m2 of ritonavir” for “120 mg/m2 of ritonavir”. Summed up: (§2)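 Treatment-experienced HIV-infected children and adolescents. Without NNRTI: LPV/r 400/100 mg/m2 q12h. With NNRTI: 480/120 mg/m2 q12h. Given as gel capsule or liquid. After 2 weeks, a 12-h intensive PK study followed an observed dose, no standardized meal. Plasma (EDTA) was drawn predose and at 1, 2, 3, 6 and 12 h. LPV was measured by HPLC-UV at 212 nm (range 0.100–40 μg/ml). Noncompartmental AUC, Cmax, Tmax, C12h and CL/F.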

Data set [6] can be described thus: Cmax in HIV-infected patient at 400 mg/m2, po administered every 12 hrs for 2 weeks co-administered with 120 mg/m2 of ritonavir. On the set-up: route oral. Conditions: human, in vivo, in the assay text read “100 mg/m2 of ritonavir” for “120 mg/m2 of ritonavir”. Summed up:
as §2

A short description of data set [7]: Clearance in HIV-infected patient at 400 mg/m2, po administered every 12 hrs for 2 weeks co-administered with 120 mg/m2 of ritonavir. As to conditions: human, in vivo, in the assay text read “100 mg/m2 of ritonavir” for “120 mg/m2 of ritonavir”. The method, boiled down:
as §2

Data set [8] in a line: Plasma concentration in HIV-infected patient at 400 mg/m2, po administered every 12 hrs for 2 weeks co-administered with 120 mg/m2 of ritonavir measured 12 hrs after last dose. As to conditions: human, in the assay text read “100 mg/m2 of ritonavir” for “120 mg/m2 of ritonavir”. Summed up: as §2
Data set [9] is described as follows: Tmax in HIV-infected patient at 400 mg/m2, po administered every 12 hrs for 2 weeks co-administered with 120 mg/m2 of ritonavir. Conditions: human, in vivo, in the assay text read “100 mg/m2 of ritonavir” for “120 mg/m2 of ritonavir”. The method, boiled down:
as §2

`CC(C)(C)NC(=O)[C@@H]1C[C@@H]2CCCC[C@@H]2CN1C[C@@H](O)[C@H](Cc1ccccc1)NC(=O)[C@H](CC(N)=O)NC(=O)c1ccc2ccccc2n1`: the AUC in data set [1] turned out to be 33700 ng·h/mL. In addition, the peak concentration (Cmax) in data set [2] amounted to 3600 ng/mL. Moreover, the concentration at 12 h in data set [3] stood at 1820 ng/mL. Also, in data set [4], the time of peak concentration (Tmax) amounted to 3 h.
Regarding `Cc1cccc(C)c1OCC(=O)N[C@@H](Cc1ccccc1)[C@@H](O)C[C@H](Cc1ccccc1)NC(=O)[C@H](C(C)C)N1CCCNC1=O` [LOPINAVIR], in [5], the area under the curve (AUC) stood at 157000 ng·h/mL. Moreover, in data set [6], the highest concentration (Cmax) came to 17200 ng/mL. Further, the CL/F in data set [7] is 43 mL/min. The concentration at 12 h in data set [8] stood at 8800 ng/mL. In addition, the Tmax in data set [9] is 3 h.
